Data from ChEMBL document CHEMBL2346664, “Synthesis, characterization and in vitro anticancer evaluation of novel 1,2,4-triazolin-3-one derivatives” (2013).

Columns and labels:
Assay type in all cases: functional
UACC-62 = assay: Growth inhibition of human UACC62 cells assessed as growth inhibition at 10 uM after 48 hrs by sulforhodamine B assay; conditions: UACC-62, 48 h, read-out: GI
MDA-MB-231 = assay: Growth inhibition of human MDA-MB-231 cells assessed as cell growth at 10 '-5 M after 48 hrs by sulforhodamine B assay; conditions: MDA-MB-231, 48 h, read-out: Activity
SK-MEL-5 = assay: Growth inhibition of human SK-MEL-5 cells assessed as cell growth at 10 '-6 M after 48 hrs by sulforhodamine B assay; conditions: SK-MEL-5, 48 h, read-out: Activity
HOP-62 = assay: Growth inhibition of human HOP62 cells assessed as cell growth at 10 '-4 M after 48 hrs by sulforhodamine B assay; conditions: HOP-62, 48 h, read-out: Activity
SNB-75 = assay: Growth inhibition of human SNB75 cells assessed as cell growth at 10 '-8 M after 48 hrs by sulforhodamine B assay; conditions: SNB-75, 48 h, read-out: Activity
COLO 205 = assay: Growth inhibition of human COLO205 cells assessed as cell growth at 10 '-7 M after 48 hrs by sulforhodamine B assay; conditions: COLO 205, 48 h, read-out: Activity
HL-60(TB) [1] = assay: Growth inhibition of human HL-60(TB) cells assessed as cell growth at 10 '-7 M after 48 hrs by sulforhodamine B assay; conditions: HL-60, 48 h, read-out: Activity
Outline: (§1)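 Five-dose NCI protocol with final concentrations of 0.01–100 µM and drug diluted from a DMSO stock (400× the top concentration) in medium with gentamicin. Cells were pre-incubated 24 h, then exposed 48 h at 37 °C. Suspension cells were fixed with 16% final TCA, SRB-stained and read at 515 nm. Percentage growth at each level was [(Ti−Tz)/(C−Tz)]×100, or [(Ti−Tz)/Tz]×100 when Ti < Tz.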

MDA-MB-468 = assay: Growth inhibition of human MDA-MB-468 cells after 48 hrs by sulforhodamine B assay; conditions: MDA-MB-468, 48 h
Outline: (§2)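 NCI 60-cell-line five-dose screen. Cells were plated at 5,000–40,000/well by doubling time and grown 24 h at 37 °C, 5% CO2. Time-zero plates were TCA-fixed. Drug from DMSO stock was tested at 0.01, 0.1, 1, 10 and 100 µM final for 48 h continuous exposure. Read-out was SRB at 515 nm. GI50 is the concentration giving 50% reduction in net protein increase versus untreated control.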

IGROV-1 [2] = assay: Growth inhibition of human IGROV1 cells assessed as growth inhibition at 10 uM after 48 hrs by sulforhodamine B assay; conditions: IGROV-1, 48 h, read-out: GI
HL-60(TB) [3] = assay: Growth inhibition of human HL-60(TB) cells assessed as cell growth at 10 '-6 M after 48 hrs by sulforhodamine B assay; conditions: HL-60, 48 h, read-out: Activity; outline: as §1
LOX IMVI [4] = assay: Growth inhibition of human LOXIMVI cells assessed as cell growth at 10 '-4 M after 48 hrs by sulforhodamine B assay; conditions: read-out: Activity
U-251 = assay: Growth inhibition of human U251 cells assessed as growth inhibition at 10 uM after 48 hrs by sulforhodamine B assay; conditions: U-251, 48 h, read-out: GI
LOX IMVI [5] = assay: Growth inhibition of human LOXIMVI cells assessed as cell growth at 10 '-5 M after 48 hrs by sulforhodamine B assay; conditions: read-out: Activity
[6] = Growth inhibition of human EKVX cells assessed as cell growth at 10 '-7 M after 48 hrs by sulforhodamine B assay; conditions: read-out: Activity
TK-10 = assay: Growth inhibition of human TK10 cells assessed as cell growth at 10 '-7 M after 48 hrs by sulforhodamine B assay; conditions: TK-10, 48 h, read-out: Activity
KM12 = assay: Growth inhibition of human KM12 cells assessed as cell growth at 10 '-7 M after 48 hrs by sulforhodamine B assay; conditions: KM12, 48 h, read-out: Activity
SK-MEL-28 = assay: Growth inhibition of human SK-MEL-28 cells assessed as cell growth at 10 '-7 M after 48 hrs by sulforhodamine B assay; conditions: SK-MEL-28, 48 h, read-out: Activity
SW-620 = assay: Growth inhibition of human SW620 cells assessed as cell growth at 10 '-6 M after 48 hrs by sulforhodamine B assay; conditions: SW-620, 48 h, read-out: Activity
PC-3 = assay: Growth inhibition of human PC3 cells assessed as cell growth at 10 '-6 M after 48 hrs by sulforhodamine B assay; conditions: PC-3, 48 h, read-out: Activity
IGROV-1 [7] = assay: Growth inhibition of human IGROV1 cells assessed as cell growth at 10 '-8 M after 48 hrs by sulforhodamine B assay; conditions: IGROV-1, 48 h, read-out: Activity
K562 = assay: Growth inhibition of human K562 cells after 48 hrs by sulforhodamine B assay; conditions: K562, 48 h; outline: as §2
[8] = Growth inhibition of human NCI-ADR-RES cells assessed as cell growth at 10 '-6 M after 48 hrs by sulforhodamine B assay; conditions: read-out: Activity
CAKI-1 = assay: Growth inhibition of human CAKI-1 cells assessed as cell growth at 10 '-6 M after 48 hrs by sulforhodamine B assay; conditions: CAKI-1, 48 h, read-out: Activity
Outline: (§3)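 Percent growth at each of the five concentrations of the 48 h continuous-exposure NCI SRB screen. Drug stocks were in DMSO at 400× the top final concentration and diluted in medium with gentamicin. Growth was calculated as [(Ti-Tz)/(C-Tz)]×100 when Ti ≥ Tz, or [(Ti-Tz)/Tz]×100 when Ti < Tz. Tz plates were fixed at drug addition; untreated wells served as control. Absorbance was read at 515 nm.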

RXF 393 = assay: Growth inhibition of human RXF393 cells assessed as growth inhibition at 10 uM after 48 hrs by sulforhodamine B assay; conditions: RXF 393, 48 h, read-out: GI
HL-60(TB) [9] = assay: Growth inhibition of human HL-60(TB) cells assessed as cell growth at 10 '-4 M after 48 hrs by sulforhodamine B assay; conditions: HL-60, 48 h, read-out: Activity; outline: as §1
ACHN = assay: Growth inhibition of human ACHN cells assessed as cell growth at 10 '-8 M after 48 hrs by sulforhodamine B assay; conditions: read-out: Activity; outline: as §3
HCT-15 = assay: Growth inhibition of human HCT15 cells assessed as cell growth at 10 '-4 M after 48 hrs by sulforhodamine B assay; conditions: HCT-15, 48 h, read-out: Activity
DU-145 = assay: Growth inhibition of human DU145 cells assessed as cell growth at 10 '-7 M after 48 hrs by sulforhodamine B assay; conditions: DU-145, 48 h, read-out: Activity
HOP-92 = assay: Growth inhibition of human HOP92 cells assessed as cell growth at 10 '-6 M after 48 hrs by sulforhodamine B assay; conditions: HOP-92, 48 h, read-out: Activity
SN12C = assay: Growth inhibition of human SN12C cells assessed as growth inhibition at 10 uM after 48 hrs by sulforhodamine B assay; conditions: read-out: GI
[10] = read-out: LD50 (the source's name)

Cc1cc(=O)oc2cc(OCCn3c(C)nn(-c4ccc(Cl)cc4)c3=O)ccc12
inhibition of growth at 10 µM (UACC-62): 56.7%
growth at 10 µM (MDA-MB-231): 42%
growth at 1 µM (SK-MEL-5): 47%
growth at 100 µM (HOP-62): -8%
growth at 0.01 µM (SNB-75): 88%
growth at 0.1 µM (COLO 205): 102%
growth at 0.1 µM (HL-60(TB) [1]): 104%
GI50 (MDA-MB-468): 2690 nM
TGI (MDA-MB-468): 5760 nM
CC50 (MDA-MB-468; [10]): > 1000 nM
inhibition of growth at 10 µM (IGROV-1 [2]): 40.3%
growth at 1 µM (HL-60(TB) [3]): 91%
growth at 100 µM (LOX IMVI [4]): 30%
inhibition of growth at 10 µM (U-251): 68.6%
growth at 10 µM (LOX IMVI [5]): 39%
growth at 0.1 µM [6]: 90%
growth at 0.1 µM (TK-10): 101%
growth at 0.1 µM (KM12): 105%
growth at 0.1 µM (SK-MEL-28): 87%
growth at 1 µM (SW-620): 68%
growth at 1 µM (PC-3): 74%
growth at 0.01 µM (IGROV-1 [7]): 108%
GI50 (K562): 1290 nM
TGI (K562): > 1000 nM
CC50 (K562; [10]): > 1000 nM
growth at 1 µM [8]: 61%
growth at 1 µM (CAKI-1): 68%
inhibition of growth at 10 µM (RXF 393): 62.6%
growth at 100 µM (HL-60(TB) [9]): 1%
growth at 0.01 µM (ACHN): 111%
growth at 100 µM (HCT-15): 25%
growth at 0.1 µM (DU-145): 108%
growth at 1 µM (HOP-92): 83%
inhibition of growth at 10 µM (SN12C): 48.2%
